Measurements published in article PMC4090259 (Stem cell research, 2014).
Read-outs that look alike come from different tables or passages of the source. Each block holds one compound with its values, some of them ahead of it.

Assays:
ReNcell VM cells [1] = assay type: cell-based, human
[2] = tested on: various cancer cell lines; conditions: literature values for various cancer cell lines; ref Chauffert & Dimanche-Boitrel 1998; Lee et al. 2008; Meli et al. 2012; cited from earlier work
[3] = tested on: ReNcell CX neural progenitor cell line; conditions: cited from earlier work
[4] = tested on: ReNcell VM differentiated progeny (astrocytic phenotype); assay type: cell-based, human
ReNcell VM cells [5] = assay: Cytotoxicity in 2D ReNcell VM cultures, 96-well plate format; assay type: cell-based; conditions: Homo sapiens
In short: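 Human neural stem cells seeded at 5,000 cells/well and left to attach for at least 5 h. Doses made by 4-fold serial dilution from the highest dose, each holding 0.5% DMSO vehicle. Viability read by MTT: 2.5 mg/ml MTT solution added, 3 h under culture conditions, supernatant removed, formazan dissolved in DMSO, absorbance at 590 nm with 690 nm reference.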

Hep3B = conditions: when P450 metabolism was absent; ref Lee et al. 2008; cited from earlier work

Compound: [Cl][Cd][Cl] [CdCl, cadmium chloride hydrate]
IC50 (ReNcell VM cells [1]; Non-differentiated, 3D alginate microarray, 24 h exposure + 48 h in medium): 0.00736 mM

Compound: O=c1[nH]cc(F)c(=O)[nH]1 [5-Fluorouracil, 5-fluorouracil]
IC50 [2]: 1 to 85 µM
effect on proliferation and viability ([3]; non-differentiated, 2D well plate, after 24 h of incubation with the drug, ref Breier et al. 2008a): inhibited proliferation without affecting viability

IC50 (ReNcell VM cells [1]; Homo sapiens, ReNcell VM): 2 mM
IC50 ([4]; Homo sapiens, ReNcell VM): 60 µM
Compound: C[C@@H]1C[C@H]2[C@@H]3CCC4=CC(=O)C=C[C@]4(C)[C@@]3(F)[C@@H](O)C[C@]2(C)[C@@]1(O)C(=O)CO [Dexamethasone, dexamethasone]
IC50 (ReNcell VM cells [5]): 215 µM
effect on viability ([3]; concentrations of up to 100 μM, ref Breier et al. 2008b): negligible effect on viability

IC50 (ReNcell VM cells [1]; Homo sapiens, ReNcell VM): 2.4 mM
Compound: CC(=O)Nc1ccc(O)cc1 [Acetaminophen, acetaminophen]
viability of the cells below the hepatotoxic range of concentrations (ReNcell VM cells [1]; hNSC line, concentrations below ~0.2 – 1 mM): remains unaffected
viability of the cells below the hepatotoxic range of concentrations ([4]; differentiated progeny, concentrations below ~0.2 – 1 mM): remains unaffected
IC50 (ReNcell VM cells [5]): 1760 µM
toxicity (Hep3B): non-toxic
